From ChEMBL document CHEMBL1126801, “Synthesis and antiviral activity of 2'-substituted 9-[2-(phosphonomethoxy)ethyl]guanine analogues” (J Med Chem, 1993)

How the values were obtained:
[1] = Toxic concentration, in CEM cells estimated by the XTT assay; format: toxicity, cell-based; details: human, CCRF-CEM (CEM) cells; read-out: TC50 (the source's name)
[2] = test system: Human immunodeficiency virus 1; assay: Tested in vitro against human immunodeficiency virus (HIV) infected CEM cells using XTT assay (HIV-HRF strain); NA = not active at 100 uM; format: functional, organism-based; details: ccrf-cem
How it was run: (§1)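 Anti-HIV XTT assay in HIV-infected CEM cells, using the LAV-BRU or HIV-HRF strain as the line names. The value is the 50% inhibitory concentration. The top concentration tested was 100 μM, and inactivity there is scored NA.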

[3] = Tested in vitro against HSV 2 from Wi-38 cells; format: organism-based; details: human alphaherpesvirus 2, WI-38 cells; read-out: TC50 (the source's name)
[4] = Tested in vitro against HCMV from WI-38 cells; format: organism-based; details: human betaherpesvirus 5, WI-38 cells; read-out: TC50 (the source's name)
[5] = test system: Human alphaherpesvirus 2; assay: Tested in vitro against HSV 2 from WI-38 cells; NA= not active at 100 uM; format: functional, organism-based
[6] = test system: Human betaherpesvirus 5; assay: Tested in vitro against HCMV from WI-38 cells; NA= not active at 100 uM; format: functional, organism-based
[7] = test system: Human immunodeficiency virus 1; assay: Tested in vitro against human immunodeficiency virus (HIV) infected CEM cells using XTT assay (LAV-BRU strain); NA = not active at 100 uM; format: functional, organism-based; details: ccrf-cem; how it was run: as §1
[8] = test system: Human alphaherpesvirus 2; assay: Tested in vitro against HSV 2 G strain in vero cells; NA= not active at 100 uM; format: functional, organism-based
How it was run: (§2)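 Plaque reduction assay against HSV-2 strain G in Vero cells, giving a 50% inhibitory concentration. The top concentration tested was 100 μM, and inactivity there is scored NA.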

[9] = test system: Human betaherpesvirus 5; assay: (§3) Tested in vitro against HCMV AD-169 strain in MRC-5 cells; format: functional, organism-based; details: Human betaherpesvirus 5, MRC5
How it was run: (§4)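 Plaque reduction assay against HCMV strain AD-169 in MRC-5 cells, giving a 50% inhibitory concentration. The top concentration tested was 100 μM, and inactivity there is scored NA.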

[10] = as §3; format: ADME, organism-based, MRC5; details: human betaherpesvirus 5, MRC-5 cells; read-out: TC50 (the source's name)
[11] = (§5) Tested in vitro against HSV 2 G strain in vero cells; format: organism-based; details: human alphaherpesvirus 2, Vero cells; read-out: TC50 (the source's name)
[12] = test system: Human betaherpesvirus 5; assay: Tested in vitro against HCMV AD-169 strain in MRC-5 cells; NA= not active at 100 uM; format: functional, organism-based; details: mrc5; how it was run: as §4
[13] = test system: CCRF-CEM; assay: Cell growth toxicity against CEM cells after treatment with compound for 72 hours; format: functional; details: Homo sapiens
How it was run: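 Cytotoxicity in CEM cells: cells counted after 72 h drug exposure; the value is the concentration giving 50% cell growth toxicity.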

[14] = test system: Human immunodeficiency virus 1; assay: Tested in vitro against human immunodeficiency virus (HIV) infected CEM cells using XTT assay (HIV-HRF strain); format: functional, organism-based; details: Human immunodeficiency virus 1, CCRF-CEM; how it was run: as §1
[15] = test system: Human betaherpesvirus 5; assay: Tested in vitro against HCMV from WI-38 cells; NA= not active at 100 uM as determined in WI-38 cells; format: functional, organism-based
[16] = Ratio between TC50 against human immunodeficiency virus infected CEM cells and IC50 against CEM cells; format: functional, CCRF-CEM
How it was run: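 Selectivity index is TC50 divided by IC50. TC50 is the 50% toxic concentration from the XTT assay in CEM cells. IC50 is the 50% inhibitory concentration from the XTT assay in HIV-infected CEM cells.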

[17] = Tested in vitro against HSV 2 from WI-38 cells; format: organism-based; details: human alphaherpesvirus 2, WI-38 cells; read-out: TC50 (the source's name)
[18] = test system: Human immunodeficiency virus 1; assay: Tested in vitro against human immunodeficiency virus (HIV) infected CEM cells using XTT assay (LAV-BRU strain); format: functional, organism-based; details: Human immunodeficiency virus 1, CCRF-CEM; how it was run: as §1
[19] = test system: Human alphaherpesvirus 2; assay: as §5; format: functional, organism-based; details: Human alphaherpesvirus 2, Vero; how it was run: as §2
[20] = test system: Human alphaherpesvirus 2; assay: as §5; format: functional, organism-based, herpes simplex virus; details: Human alphaherpesvirus 2, Vero; how it was run: as §2

Row | SMILES | CC50 [1] [µM] | IC50 [8] | IC50 [9] [µM] | CC50 [10] [µM] | CC50 [11] [µM] | CC50 [13] [µM] | Selectivity index [16] | IC50 [18] [µM] | other results
1 | Nc1nc(O)c2ncn(C[C@H](OCP(=O)(O)O)C3CC3)c2n1 | > 1000 |  |  |  |  |  |  |  | IC50 [2]: Not Active; CC50 [3]: > 300 µM; CC50 [4]: > 300 µM; IC50 [5]: Not Active; IC50 [6]: Not Active
2 | Nc1nc(O)c2ncn(C[C@H](CCO)OCP(=O)(O)O)c2n1 | > 500 | Not Active | 162 | > 300 | 300 |  |  |  | IC50 [7]: Not Active
3 | [N-]=[N+]=NCC[C@@H](Cn1cnc2c(O)nc(N)nc21)OCP(=O)(O)O | > 500 | Not Active |  | 300 | 300 |  |  |  | IC50 [7]: Not Active; IC50 [12]: Not Active
4 | C=C[C@H](Cn1cnc2c(O)nc(N)nc21)OCP(=O)(O)O | > 1000 |  |  |  |  | > 1590 | >77 |  | IC50 [14]: 13 µM; CC50 [4]: > 300 µM; IC50 [15]: Not Active
5 | CC[C@@H](Cn1cnc2c(O)nc(N)nc21)OCP(=O)(O)O | > 500 | Not Active |  | 300 | 300 |  | >2 |  | IC50 [14]: 252 µM; IC50 [12]: Not Active
6 | CC[C@H](Cn1cnc2c(O)nc(N)nc21)OCP(=O)(O)O | 1000 |  |  |  |  |  | 19 |  | IC50 [14]: 54 µM; CC50 [17]: > 300 µM; CC50 [4]: > 300 µM; IC50 [5]: Not Active; IC50 [6]: Not Active
7 | C[C@@H](Cn1cnc2c(O)nc(N)nc21)OCP(=O)(O)O |  |  | 16 | > 330 | > 330 | 12 | 25 | 12 | IC50 [19]: 43 µM
8 | C=C[C@@H](Cn1cnc2c(O)nc(N)nc21)OCP(=O)(O)O | > 1000 | Not Active |  | > 300 | 300 | > 1590 | >20 |  | IC50 [14]: 49 µM; IC50 [12]: Not Active
9 | Nc1nc(O)c2ncn(C[C@H](CCF)OCP(=O)(O)O)c2n1 | > 500 | Not Active |  | 300 | 300 |  |  |  | IC50 [7]: Not Active; IC50 [12]: Not Active
10 | Nc1nc(O)c2ncn(C[C@@H](CCO)OCP(=O)(O)O)c2n1 | > 450 | Not Active |  |  | 300 |  |  |  | IC50 [7]: Not Active
11 | C[C@H](Cn1cnc2c(O)nc(N)nc21)OCP(=O)(O)O | > 500 |  | 16 | > 330 | > 330 | 180 | >500 | 1 | IC50 [19]: 82 µM
12 | Nc1nc(O)c2ncn(C[C@@H](OCP(=O)(O)O)C3CC3)c2n1 | 91 | Not Active |  |  | 300 |  |  |  | IC50 [2]: Not Active
13 | Nc1nc(O)c2ncn(CC(CF)OCP(=O)(O)O)c2n1 (single isomer, unassigned; form 1) | > 500 |  | 136 | > 310 | > 310 | 427 | > 63 | 8 | 
14 | Nc1nc2c(ncn2CC(CO)OCP(=O)(O)O)c(=O)[nH]1 (single isomer, unassigned; form 1) | > 500 |  | 1.6 | > 310 | > 310 |  | > 1 | 500 | IC50 [20]: 97 µM
15 | Nc1nc(O)c2ncn(CC(CCl)OCP(=O)(O)O)c2n1 (single isomer, unassigned; form 1) | > 500 | Not Active | 51 | > 300 | > 300 | 870 | > 11 | 45 | 
16 | [N-]=[N+]=NCC(Cn1cnc2c(O)nc(N)nc21)OCP(=O)(O)O (single isomer, unassigned; form 1) | > 1000 | Not Active | 33 | > 300 | > 300 | > 1400 | > 200 |  | IC50 [14]: 5 µM
17 | [N-]=[N+]=NCC(Cn1cnc2c(O)nc(N)nc21)OCP(=O)(O)O (single isomer, unassigned; form 2) | > 1000 | Not Active | 15 | > 300 | > 300 | 134 | > 20 |  | IC50 [14]: 51 µM
18 | Nc1nc(O)c2ncn(CC(CCl)OCP(=O)(O)O)c2n1 (single isomer, unassigned; form 2) | > 500 | Not Active | 112 | 300 | 300 | > 1500 | > 10 | 50 | 
19 | Nc1nc(O)c2ncn(CC(CO)OCP(=O)(O)O)c2n1 (single isomer, unassigned; form 2) |  |  | 0.8 | > 310 | > 310 |  | < 1 | > 500 | IC50 [19]: 99 µM
20 | Nc1nc(O)c2ncn(CC(CF)OCP(=O)(O)O)c2n1 (single isomer, unassigned; form 2) | > 500 |  | 150 | > 310 | > 310 | 93 | > 71 | 7 | 
21 | Nc1nc2c(ncn2CCOCP(=O)(O)O)c(=O)[nH]1 [GS-438] |  |  | 0.09 | 30 | 17 | 0.2 | 75 | 0.2 | IC50 [19]: 1.1 µM
